From ChEMBL document CHEMBL1143597, “Thrombospondin-1 mimetic peptide inhibitors of angiogenesis and tumor growth: design, synthesis, and optimization of pharmacokinetics and biological activities” (J Med Chem, 2005)
Where a SMILES comes first, the peptide text is derived from it. [ ]: non-standard residue; d: D form. d(aIle) = CC[C@H](C)[C@@H](N)C(=O)O; Nva = CCC[C@H](N)C(=O)O; Sar = CNCC(=O)O

Columns and labels:
[1] = In vitro inhibitory concentration against HMVEC endothelial tube formation was determined; 0.25 - 0.10 nM; assay type: functional, Homo sapiens
[2] = In vitro inhibitory concentration against HMVE cell migration was determined; assay type: functional, cell-based; details: Homo sapiens
Method in brief: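 Primary HMVEC grown to 80-90% confluency, starved 18 h in EBM with 5% FCS, labelled with calcein AM 30 min at room temperature. Cells with or without compound (in D5W) are placed above a filter with VEGF (10 ng) below, then held 4 h at 37 °C, 5% CO2. Unmigrated cells are wiped off and fluorescence is read (485/530). % inhibition is taken versus the VEGF positive control.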

[3] = In vitro inhibitory concentration against HMVEC endothelial tube formation was determined; […]; assay type: functional, Homo sapiens
[4] = In vitro inhibitory concentration against HMVEC endothelial tube formation was determined; 50 - 25 nM; assay type: functional, Homo sapiens
[5] = Inhibitory concentration against TSP-1 binding towards HMVEC cell line migration; assay type: functional, cell-based; details: Homo sapiens
[6] = In vitro inhibitory concentration against HMVEC endothelial tube formation was determined; assay type: functional, Homo sapiens
[7] = In vitro inhibitory concentration against HMVEC endothelial tube formation was determined; 200 - 100 nM; assay type: functional, Homo sapiens

Compound | IC50 [2] [nM] | also measured
CCC[C@@H](C(=O)N[C@H](C(=O)N[C@@H](CCCN=C(N)N)C(=O)N1CCC[C@H]1C(=O)NC(C)C)[C@@H](C)CC)N(C)C(=O)[C@@H](NC(=O)[C@H](NC(=O)[C@@H](NC(=O)CNC(=O)CN(C)C(=O)CCC(=O)O)C(C)C)[C@H](C)CC)[C@@H](C)O | 0.06 | IC50 [1]: 0.25 nM
CCC[C@H](NC(=O)[C@@H](NC(=O)[C@H](NC(=O)[C@@H](NC(=O)CNC(C)=O)C(C)C)[C@H](C)CC)[C@@H](C)O)C(=O)N[C@H](C(=O)N[C@@H](CCCN=C(N)N)C(=O)NCC)[C@@H](C)CC | 4.22 | –
CCNC(=O)[C@H](CCCN=C(N)N)NC(=O)[C@@H](NC(=O)[C@H](CCCN=C(N)N)NC(=O)[C@@H](NC(=O)[C@H](NC(=O)[C@@H](NC(=O)CNC(C)=O)C(C)C)[C@H](C)CC)[C@@H](C)O)[C@@H](C)CC | > 100 | –
CCC[C@H](NC(=O)[C@@H](NC(=O)[C@H](NC(=O)[C@@H](NC(=O)CNC(=O)CN(C)C(C)=O)C(C)C)[C@@H](C)CC)[C@@H](C)O)C(=O)N[C@H](C(=O)N[C@@H](CCCNC(=N)N)C(=O)N1CCC[C@H]1C(=O)NCC)[C@@H](C)CC [ABT-510] (Ac-[Sar]GV[d(aIle)]T[Nva]IRP-NHEt) | – | IC50 [5]: 0.89 nM; IC50 [3]: 10 nM
CCC[C@H](NC(=O)[C@@H](NC(=O)[C@H](NC(=O)[C@@H](NC(=O)CNC(=O)CN(C)C(C)=O)C(C)C)[C@H](C)CC)[C@@H](C)O)C(=O)N[C@H](C(=O)N[C@@H](CCCN=C(N)N)C(=O)N1CCC[C@H]1C(=O)NC(C)C)[C@@H](C)CC | 29 | IC50 [6]: > 1000 nM
CCC[C@H](NC(=O)[C@@H](NC(=O)[C@H](NC(=O)[C@@H](NC(=O)CNC(=O)CN(C)C(C)=O)C(C)C)[C@H](C)CC)[C@@H](C)O)C(=O)N[C@H](C(=O)N[C@@H](CCCN=C(N)N)C(=O)N1CCC[C@H]1C(=O)NCC)[C@@H](C)CC [ABT 510] (Ac-[Sar]GV[dI]T[Nva]IRP-NHEt) | – | IC50 [5]: 0.03 nM; IC50 [7]: 200 nM
CCC[C@@H](C(=O)N[C@H](C(=O)N[C@@H](CCCN=C(N)N)C(=O)N1CCC[C@H]1C(=O)NCC)[C@@H](C)CC)N(C)C(=O)[C@@H](NC(=O)[C@H](NC(=O)[C@@H](NC(=O)CNC(=O)CN(C)C(=O)CCC(=O)O)C(C)C)[C@H](C)CC)[C@@H](C)O | 0.45 | IC50 [3]: 10 nM

Further compounds by falling IC50 [2], results first:

IC50 [2] [nM] | Compound | also measured
1.45 | CCC[C@H](NC(=O)[C@@H](NC(=O)[C@H](CCCN=C(N)N)NC(=O)[C@@H](NC(=O)[C@H](NC(=O)[C@@H](NC(=O)CNC(C)=O)C(C)C)[C@H](C)CC)[C@@H](C)O)[C@@H](C)CC)C(=O)NCC | –
0.54 | CCC[C@@H](C(=O)N[C@H](C(=O)N[C@@H](CCCN=C(N)N)C(=O)N1CCC[C@H]1C(=O)NCC)[C@@H](C)CC)N(C)C(=O)[C@@H](NC(=O)[C@H](NC(=O)[C@@H](NC(=O)CNC(=O)CN(C)C(C)=O)C(C)C)[C@H](C)CC)[C@@H](C)O | IC50 [4]: 50 nM
0.26 | CCC[C@H](NC(=O)[C@@H](NC(=O)[C@H](NC(=O)[C@@H](NC(=O)CNC(=O)CN(C)C(=O)CCC(=O)O)C(C)C)[C@H](C)CC)[C@@H](C)O)C(=O)N[C@H](C(=O)N[C@@H](CCCN=C(N)N)C(=O)N1CCC[C@H]1C(=O)NCC)[C@@H](C)CC | IC50 [3]: 10 nM
0.07 | CCC[C@H](NC(=O)[C@@H](NC(=O)[C@H](NC(=O)[C@@H](NC(=O)CNC(C)=O)C(C)C)[C@H](C)CC)[C@@H](C)O)C(=O)N[C@H](C(=O)N[C@@H](CCCN=C(N)N)C(=O)N1CCC[C@H]1C(=O)NCC)[C@@H](C)CC | –
